Key:
[1] = target: T1, Gastrin/cholecystokinin type B receptor (Homo sapiens, UniProt P32239); assay: Binding affinity against human Cholecystokinin type B receptor in CHO-K1 cells using [125I]-Bolton-Hunter CCK-8 as radioligand; assay type: cell-based
T1 sequence (P32239 whole entry): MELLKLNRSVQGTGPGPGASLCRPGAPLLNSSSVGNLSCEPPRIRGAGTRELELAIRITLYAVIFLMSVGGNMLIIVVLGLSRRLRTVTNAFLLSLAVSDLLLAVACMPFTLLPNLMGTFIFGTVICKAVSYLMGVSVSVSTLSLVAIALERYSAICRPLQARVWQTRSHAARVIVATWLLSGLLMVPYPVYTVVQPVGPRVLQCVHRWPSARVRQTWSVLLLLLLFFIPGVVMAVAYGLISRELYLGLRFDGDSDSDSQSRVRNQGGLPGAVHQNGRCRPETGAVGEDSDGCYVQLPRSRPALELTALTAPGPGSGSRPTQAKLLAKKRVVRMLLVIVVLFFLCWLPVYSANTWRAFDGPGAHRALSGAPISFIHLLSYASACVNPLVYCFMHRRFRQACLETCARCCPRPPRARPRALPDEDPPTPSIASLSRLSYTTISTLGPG

[2] = target: T2, Cholecystokinin receptor type A (Cavia porcellus) (UniProt Q63931); assay: In vitro agonist activity against Cholecystokinin type A receptor isolated from guinea pig gall bladder.; assay type: functional, tissue-based
T2 sequence (whole entry): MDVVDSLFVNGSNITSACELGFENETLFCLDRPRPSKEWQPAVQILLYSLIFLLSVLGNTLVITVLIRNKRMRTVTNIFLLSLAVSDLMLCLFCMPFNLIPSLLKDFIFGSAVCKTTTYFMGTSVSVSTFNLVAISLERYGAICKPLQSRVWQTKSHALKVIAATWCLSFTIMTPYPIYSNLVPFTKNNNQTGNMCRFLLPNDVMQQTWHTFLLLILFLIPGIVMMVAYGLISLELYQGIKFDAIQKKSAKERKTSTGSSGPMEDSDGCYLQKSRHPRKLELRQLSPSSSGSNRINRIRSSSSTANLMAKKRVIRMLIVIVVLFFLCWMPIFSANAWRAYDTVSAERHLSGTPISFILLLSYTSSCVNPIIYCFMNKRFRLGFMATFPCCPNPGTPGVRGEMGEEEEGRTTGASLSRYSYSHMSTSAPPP

Cavia porcellus = organism: Cavia porcellus; assay: Relative efficacy determined by the maximal contraction observed at 30 uM, standardized to CCK-8; assay type: functional
Method in brief: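 Isolated guinea pig gallbladder contraction. Maximal contraction at 30 μM test ligand expressed relative to CCK-8 (1 μM) = 1.0; n ≥ 3.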

Mus musculus [3] = assay: Compound tested in vivo for mouse gallbladder emptying at 0.1 uM/kg, ip; assay type: functional
[4] = target: T3, Cholecystokinin receptor type A (Homo sapiens, UniProt P32238); assay: Binding affinity against human Cholecystokinin type A receptor in membrane preparation isolated from CHO-K1 cells stably transfected with cDNA of human CCK-A using [125I]-Bolton-Hunter CCK-8 as radioligand; assay type: cell membranes
T3 sequence (P32238 whole entry): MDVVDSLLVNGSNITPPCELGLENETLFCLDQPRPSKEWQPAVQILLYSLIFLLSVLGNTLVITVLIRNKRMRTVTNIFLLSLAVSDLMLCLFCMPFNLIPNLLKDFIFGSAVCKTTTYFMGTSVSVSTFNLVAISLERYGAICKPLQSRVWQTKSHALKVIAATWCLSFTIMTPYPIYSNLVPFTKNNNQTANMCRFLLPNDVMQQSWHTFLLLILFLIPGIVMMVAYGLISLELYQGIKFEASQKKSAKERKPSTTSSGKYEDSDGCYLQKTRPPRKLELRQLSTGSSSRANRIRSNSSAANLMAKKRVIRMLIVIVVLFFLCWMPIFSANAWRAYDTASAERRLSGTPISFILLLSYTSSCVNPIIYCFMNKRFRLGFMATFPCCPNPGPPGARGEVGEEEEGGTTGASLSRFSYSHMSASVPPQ

Mus musculus [5] = assay: Compound tested in vivo for mouse gallbladder emptying at 1.0 uM/kg, po; assay type: functional
Mus musculus [6] = assay: Compound tested in vivo for mouse gallbladder emptying at 10 uM/kg, po; assay type: functional

Row | Compound | IC50 [1] [nM] | ED50 [2] [nM] | RE (Cavia porcellus) | Activity (Mus musculus [3]) [%] | IC50 [4] [nM] | Activity (Mus musculus [5]) [%] | Activity (Mus musculus [6]) [%]
1 | CC(C)N(C(=O)CN1C(=O)C(C)(NC(=O)Nc2ccccc2)C(=O)N(c2ccccc2)c2ccccc21)c1ccccc1 (configuration not stated) | 282 | > 10000 | 0.5 | – | – | – | –
2 | CC(C)N(C(=O)CN1C(=O)C(NC(=O)Cc2ccccc2)C(=O)N(c2ccccc2)c2ccccc21)c1ccccc1 (configuration not stated) | – | – | 0.3 | – | – | – | –
3 | CC(C)N(C(=O)CN1C(=O)C(OC(=O)Nc2ccccc2)C(=O)N(c2ccccc2)c2ccccc21)c1ccccc1 (configuration not stated) | – | – | 0.2 | – | – | – | –
4 | CC(C)N(C(=O)CN1C(=O)C(NC(=O)Nc2ccccc2)C(=O)N(c2ccccc2)c2ccccc21)c1ccccc1 (configuration not stated) | – | 1600 | 0.8 | 78 | – | – | –
5 | CC(C)N(C(=O)CN1C(=O)C(CC(=O)Nc2ccccc2)C(=O)N(c2ccccc2)c2ccccc21)c1ccccc1 (configuration not stated) | 832 | 430 | 0.5 | 63 | 155 | 34 | –
6 | CC(C)N(C(=O)CN1C(=O)C(CC(=O)Nc2ccccc2)(Cc2ccccc2)C(=O)N(c2ccccc2)c2ccccc21)c1ccccc1 (configuration not stated) | 8910 | – | – | – | 389 | – | –
7 | CCC1(CC(=O)Nc2ccccc2)C(=O)N(CC(=O)N(c2ccccc2)C(C)C)c2ccccc2N(c2ccccc2)C1=O (configuration not stated) | 794 | 780 | 0.6 | 68 | – | 45 | 42
8 | CSCC[C@H](NC(=O)[C@H](Cc1ccc(OS(=O)(=O)O)cc1)NC(=O)[C@@H](N)CC(=O)O)C(=O)NCC(=O)N[C@@H](Cc1c[nH]c2ccccc12)C(=O)N[C@@H](CCSC)C(=O)N[C@@H](CC(=O)O)C(=O)N[C@@H](Cc1ccccc1)C(N)=O [SINCALIDE] | – | 2 | 1 | – | – | – | –
9 | CC(C)N(C(=O)CN1C(=O)C(C)(CC(=O)Nc2ccccc2)C(=O)N(c2ccccc2)c2ccccc21)c1ccccc1 (configuration not stated) | 8320 | 200 | 0.7 | 73 | 75.9 | 36 | 73
10 | CC(C)N(C(=O)CN1C(=O)C(NC(=O)Oc2ccccc2)C(=O)N(c2ccccc2)c2ccccc21)c1ccccc1 (configuration not stated) | – | – | 0.2 | – | – | – | –

From ChEMBL document CHEMBL1129254, “3-[2-(N-phenylacetamide)]-1,5-benzodiazepines: orally active, binding selective CCK-A agonists” (J Med Chem, 1996)
